Assay outcomes deposited in PubChem BioAssay by several laboratories.
In the library only some 2.9% were active in any assay of this set; here they are far more common.
Tn7 DDE FP: inhibitors of Tn7 peptide binding to fibrin DD(E), primary screen, biochemical, fluorescence polarization, human fibrin, Tn7 probe; inhibition, % at 8.3 µM; FP displacement of FITC-Tn7 peptide from fibrin DD(E); 0% = median of compound wells per plate; 370,000 tested, 0.13% active; Fibrinogen beta chain (Homo sapiens), P02675;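 active = inhibition above the mean of compounds falling within the control limits plus 3 SD of them, cut at about 14% in these data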
Target sequence (P02675 whole entry, looked up): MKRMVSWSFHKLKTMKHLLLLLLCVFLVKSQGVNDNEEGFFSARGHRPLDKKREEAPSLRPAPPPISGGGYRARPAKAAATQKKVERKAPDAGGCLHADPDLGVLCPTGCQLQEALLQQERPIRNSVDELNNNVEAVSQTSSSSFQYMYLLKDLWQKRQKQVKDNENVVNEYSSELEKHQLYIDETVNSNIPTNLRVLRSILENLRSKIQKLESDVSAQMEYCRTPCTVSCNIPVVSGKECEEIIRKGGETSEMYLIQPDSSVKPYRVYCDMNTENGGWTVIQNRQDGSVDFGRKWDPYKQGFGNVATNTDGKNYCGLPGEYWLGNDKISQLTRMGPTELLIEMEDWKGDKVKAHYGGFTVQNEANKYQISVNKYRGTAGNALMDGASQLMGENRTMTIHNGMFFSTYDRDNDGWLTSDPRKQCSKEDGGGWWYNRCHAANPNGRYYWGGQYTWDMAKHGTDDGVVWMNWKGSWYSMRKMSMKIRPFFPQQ
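assay system = human clot-derived fibrin DD(E) complex | quantity = Fibrin-DD(E) at 2 µM final | timing = 10 min preincubation, 3 h with tracer, room temperature | signal = fluorescence polarization | measure = percent inhibition | benchmarks = high control wells with 10 µM unlabelled Aha-Tn7 peptide (full inhibition) | replicates = singlicate testing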
CendR NRP1 mod: modulators of CendR peptide binding to NRP-1, primary screen, biochemical, fluorescence polarization, uHTS. Neuropilin-1 (Homo sapiens), O14786. FAM-RPARPAR peptide binding to NRP-1. inhibition, % at 25 µM. 360,000 tested, 0.85% active;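 active = inhibition or corrected inhibition above about 18%, plus a signal ratio from 0.5 to 1.5, limit read from the data, passing the limit was not always enough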
KLK7 zymogen act: proKLK7 zymogen activators, primary screen, biochemical, fluorescence intensity | purified proKLK7, EDANS-DABCYL substrate fluorescence; 100% is mature enzyme control, 0% vehicle | 370,000 tested, 0.9% active | activation, % at 7 µM | AID 652039, 2013 | Kallikrein-7 (Homo sapiens), P49862;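 active = activation above the mean of all tested compounds plus 3 SD, computed per campaign excluding outliers beyond control limits, cut at about 13% in these data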
Target sequence (P49862 whole entry, looked up): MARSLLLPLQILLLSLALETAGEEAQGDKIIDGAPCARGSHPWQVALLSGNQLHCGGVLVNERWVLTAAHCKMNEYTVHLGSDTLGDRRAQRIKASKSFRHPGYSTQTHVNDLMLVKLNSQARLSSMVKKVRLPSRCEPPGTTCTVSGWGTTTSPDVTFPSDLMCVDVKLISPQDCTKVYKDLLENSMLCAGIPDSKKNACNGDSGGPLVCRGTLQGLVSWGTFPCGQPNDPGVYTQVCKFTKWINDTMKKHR
CRFBP-R2 block: antagonists of CRF-BP/CRF-R2 complex, primary screen, cell-based, HEK293, calcium dye fluorescence, uHTS. CRF-induced calcium fluorescence. inhibition, % at 11.8 µM. 350,000 tested, 0.59% active;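 active = inhibition of the ligand-induced calcium signal above about 50% at the single tested concentration, limit read from the data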
DDE Tn6 FP inh: inhibitors of Tn6 peptide binding to fibrin DD(E), primary screen, biochemical, fluorescence polarization, human fibrin, Tn6 probe. Fibrinogen beta chain (Homo sapiens), P02675. Fibrin DD(E) TRITC-Tn6 fluorescence polarization displacement. inhibition, % at 8.3 µM. 370,000 tested, 0.21% active. AID 720509, 2013;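 active = inhibition above a per-campaign cutoff: mean of compounds within control limits plus 3 SD, cut at about 15% in these data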
CRFR2-BP ag: agonists of CRF-BP/CRF-R2 complex, primary screen, cell-based, HEK293, calcium dye fluorescence, uHTS | 350,000 tested, 0.46% active | CRF-binding protein / CRF receptor 2 complex (human) | activation, % at 13.2 µM | calcium dye fluorescence (FLIPR); percent of saturating CRF peptide response | AID 588473, 2011;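 active = activation of at least 50%, plus an integration ratio under a set limit after plate pattern correction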
proKLK7 act conf: proKLK7 zymogen activators, confirmation, biochemical, fluorescence intensity, triplicate. shares compounds with KLK7 zymogen act. purified proKLK7, EDANS-DABCYL substrate fluorescence; scaled: vehicle 0, mature enzyme 100. activation, % at 7 µM. 3,200 tested, 68% active;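 active = activation, as change over the incubation, above the mean of all tested compounds plus 3 SD, cut at about 13% in these data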
EDANS interfere: EDANS-DABCYL substrate optical interference, artefact control for kallikrein-7 zymogen activator project, biochemical, fluorescence intensity, high throughput; shares compounds with KLK7 zymogen act; no enzyme, 4 h; solvent 0%, active enzyme control 100%; activation, % at 7 µM; 3,200 tested, 80% active; AID 686952, 2013;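 active = activation above the all-compound mean plus 3 SD, ignoring values outside control-based bounds, cut at about 4.8% in these data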;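 also: value is the 4 h activation minus the activation read at time zero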
K7 EDANS ctr: EDANS fluorescence interference in dose response, no enzyme; shares compounds with KLK7 zymogen act; EDANS-DABCYL peptide fluorescence interference; EC50, µM; 250 tested, 20% active; AID 720493;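 active = compounds that raise the fluorescence signal in this interference counterscreen, with EC50 at or below 10 µM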;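 also: intact quenched peptide substrate alone read at 355 nm excitation and 520 nm emission; signal is fluorescence gain from T0 to T4 after four hours at room temperature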
A number is an active result; - = inactive; . = not tested or not shown.

SMILES | Tn7 DDE FP | CendR NRP1 mod | KLK7 zymogen act | CRFBP-R2 block | DDE Tn6 FP inh | CRFR2-BP ag | proKLK7 act conf | EDANS interfere | others
c1cc(-c2ccc(N3CCOCC3)cc2)n2cnnc2c1 | - | - | 67 | . | - | . | 69 | 67
O=C(COC(=O)c1ccccc1)Nc1ccc2[nH]c(=O)[nH]c2c1 | - | - | - | - | - | - | . | .
Cc1ccc(N2CCN(S(=O)(=O)N3CCCCCC3)CC2)cc1Cl | - | - | - | - | - | - | . | .
Cc1ccc(/C=C2\Oc3c(ccc(O)c3CN3CCN(C)CC3)C2=O)cc1 | - | - | 58 | - | - | - | 31 | 25
Nc1ccc(-c2nnc(-c3ccc(N)cc3)o2)cc1 | - | - | 18 | - | - | - | 36 | 44
Cc1ccc(S(=O)(=O)NCCc2cn3nc(C)c(C)nc3n2)cc1C | - | - | 58 | - | - | - | 41 | 49
COC(=O)C[C@@H]1CC[C@H]2[C@@H](COc3ccc(NS(=O)(=O)c4ccccc4F)cc3C(=O)N2C)O1 | - | . | - | . | - | . | . | .
COCCNC(=O)c1cc2c(=O)n3cccc(C)c3nc2n1C | - | - | - | - | - | - | . | .
CCN(CC)c1ccc2c(C)c(CO)c(=O)oc2c1 | - | - | 50.3 | - | - | - | 50.6 | 36.0 | K7 EDANS ctr=-
Cc1cc(=O)oc2c(C)c(OC(=O)c3ccco3)ccc12 | - | - | 84.6 | - | - | - | 601.1 | 619.8
COc1ccc(C2C(C#N)=C(C)NC3=C2C(=O)CC(C)(C)C3)cc1 (stereo not drawn) | - | - | 21 | - | - | - | 61 | 66
COc1cc2c(cc1OC)C(CCc1ccccc1)=NCC2 | - | - | 152.4 | - | - | - | 62.9 | 79.8
CN(C)/C=N/c1nc2nccc(-c3cccc(Cl)c3)n2n1 | - | - | 15 | - | - | - | 34 | 45
CC(C)Oc1ccc(F)cc1-c1cc(C(=O)Nc2ccccc2)[nH]n1 | - | - | - | . | - | . | . | .
COC(=O)c1c(NC(=O)c2ccc(C(=O)c3ccccc3)cc2)sc2c1CC(C)(C)NC2(C)C | - | - | - | - | - | - | . | .
COc1ccc2c(c1)c[n+](C)c1c3cc(OC)c(OC)cc3ccc21 | - | - | - | . | - | . | . | .
Cc1oc2c(CN3CCOCC3)c(O)ccc2c(=O)c1-c1ccc(Br)cc1 | - | - | - | - | - | - | . | .
CN(c1ccccc1)S(=O)(=O)c1cccc(C(=O)NCc2ccccc2)c1 | - | - | - | - | - | - | . | .
CCCc1cc(=O)oc2c3c(cc(OCC(=O)N4CCC[C@H]4C(=O)O)c12)OC(C)(C)CC3 | - | - | 40.0 | - | - | - | 47.7 | 69.2
CC(=O)Oc1ccc2c(=O)c(N3C(=O)c4ccccc4C3=O)c(C)oc2c1C | - | - | 27 | - | - | - | 34 | 31
CCOCCCn1c(=N)c(C(N)=S)cc2c(=O)n3cccc(C)c3nc21 | - | - | 29 | - | - | - | - | -
Cc1c(O)c(=O)c2ccccc2n1C | - | - | 92.1 | - | - | - | 72.9 | 64.3
CCCN1C(=O)c2ccccc2NC1c1ccc(C)cc1 (stereo not drawn) | - | - | 14.5 | - | - | - | - | 7.3
COc1cc(O)c2c(c1)OC(C)(C)CC2=O | - | - | - | - | - | - | . | .
COC(=O)[C@]12C[C@H](CC(=O)NCc3ccc(C)o3)C(=O)N(Cc3ccccc3)C1=C[C@H](C(C)(C)C)O[C@@H]2C | - | . | - | . | - | . | . | .
SMILES | Tn7 DDE FP | CendR NRP1 mod | KLK7 zymogen act | CRFBP-R2 block | DDE Tn6 FP inh | CRFR2-BP ag | proKLK7 act conf | EDANS interfere | others
CCc1cc(=O)oc2c3c(cc(OCC(=O)NCCCOC)c12)OC(C)(C)CC3 | - | - | 19.1 | - | - | - | 29.9 | 29.0
Cc1cc(C)cc(N/C(N)=N/c2nc(C)cc(C)n2)c1 | - | - | - | - | - | - | . | .
CN1C(=O)C2C(c3ccc(N(C)C)cc3)=NN(Cc3ccccc3)C2C1=O (stereo not drawn) | - | - | 24 | - | - | - | 24 | 32
O=C(O)c1ccccc1C1Nc2ccccc2C(=O)N1CCCN1CCOCC1 (stereo not drawn) | - | - | - | - | - | - | . | .
O=C1Nc2ccccc2O/C1=C\c1c(F)cccc1Cl | - | - | 17.2 | - | - | - | - | -
CCCNc1nc2nc3ccccn3c(=O)c2cc1C(=O)NCCN1CCOCC1 | - | - | 25.6 | - | - | - | 20.7 | 19.7
Brc1ccccc1Cn1nnc(-c2ccc(N3CCOCC3)cc2)n1 | - | . | - | . | - | . | . | .
O=C1CCC(C(=O)Nc2ccccc2N2CCCC2)=NN1 | - | - | - | - | - | - | . | .
COc1ccc(CCNC(=O)/C=C/c2ccco2)cc1OC | - | - | - | - | - | - | . | .
CCCC[C@@H]1C(=O)N2N=Cc3cc4ccccc4cc3[C@H]2N2N=Cc3cc4ccccc4cc3[C@@H]12 | - | . | - | . | - | . | . | .
Cc1c(C)n(Cc2ccc(-c3ccccc3C(=O)O)cc2)c2ccc(C(=O)N[C@@H](C)c3ccc(Br)cc3)cc12 | - | . | - | . | - | . | . | .
C[C@@H](CO)N(Cc1cn(Cc2ccccc2)nn1)S(=O)(=O)c1ccccc1Br | - | . | - | . | - | . | . | .
Nc1ccccc1C=C1Cc2ccccc2C1=O | - | - | - | - | - | - | . | .
COC(=O)c1cc2c(c3c4ccccc4n(S(C)(=O)=O)c13)C(=O)N(Cc1ccccc1)C2 | - | . | - | . | - | . | . | .
Cc1cc(C)cc(NC(=O)NCc2c(-c3ccccc3)noc2C)c1 | - | - | - | - | - | - | . | .
Cn1c(=O)c2[nH]c(-c3ccccc3Cl)c(O)c2n(C)c1=O | - | - | 58 | - | - | 55 | 71 | 77
COc1ccccc1-c1coc2c(CN3CCC(C)CC3)c(O)ccc2c1=O | - | - | 57 | - | - | - | 64 | 63
O=C(O)c1c2c(nc3ccccc13)/C(=C/c1ccc(O)cc1)CC2 | - | - | 28.2 | - | - | - | 68.2 | 70.2
